# Results of several laboratories.
# Compare with care: the assays were run in different laboratories.
# Target: Serine/threonine-protein kinase pim-1 (PIM1, Homo sapiens, UniProt P11309)
Compound,test,setting,endpoint,result
C#Cc1cnc(Nc2ccnc(CO)c2)nc1Nc1ccccc1S(C)(=O)=NC#N (centres unmarked),cell-free assay,1 µM,remaining signal,87%
CCCCC(=O)Nc1ccc(-c2ccc3ncn(CCC)c(=O)c3c2)cn1,"binding, competition with immobilised ligand",0.5 µM,remaining binding,100%
C[C@H]1CC[C@H](n2c3cnccc3c3cnc(Nc4ccc5c(n4)CCN(C(=O)CO)C5)nc32)CC1,cell-free assay,1 µM,remaining signal,59%
CC(C)S(=O)(=O)c1ccc2nccc(Nc3ccc4sc(C5CCCC5)nc4c3)c2c1,"enzyme activity, inhibitor",1 µM,activity vs control,101%
N#Cc1ccc(NC(=O)Nc2ccccc2)cc1,"cell-free assay, competition with immobilised ligand",25 µM,remaining binding,87%
COc1ccc2oc(-c3ccc4nc(N)oc4c3)c/c(=N\c3ccccc3NC(=O)CCN)c2c1,binding,1 µM,remaining binding,119%
CN1CCN(C(=O)c2ccc(NC(=O)Nc3ccc(N(C)c4ccnc(Nc5ccc(CS(C)(=O)=O)cc5)n4)cc3)cc2)CC1,binding,1 µM,remaining binding,100%
C=CC(=O)N1CCC([C@@H]2CCNc3c(C(N)=O)c(-c4ccc(Oc5ccccc5)cc4)nn32)CC1,"enzyme activity, inhibitor",1 µM,inhibition,6%
C1=C/COCc2cc(ccc2OCCN2CCCC2)Nc2nccc(n2)-c2cccc(c2)COC/1,binding,0.1 µM,remaining binding,100%
CC#CC(=O)N1CCC[C@H]1c1nc(-c2ccc(C(=O)Nc3ccccn3)cc2)c2c(N)nccn12,"enzyme activity, inhibitor",1 µM,inhibition,0%
CC(=O)ON=C1C=CC(=C(C#N)c2ccccc2)C=C1,"enzyme activity, inhibitor, ADP detection",20 µM,activity vs control,102%
